PfG6PD inh = PfG6PD enzyme inhibitors, primary screen, biochemical, fluorescence intensity, uHTS; PfGluPho enzyme, NADPH resazurin-diaphorase fluorescence; inhibition, % at 20 µM; 350,000 tested, 0.78% active;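 active = inhibition reaching at least a set limit at 20 µM in the primary screen, cut at about 59% in these data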
aDG glyco act = activators of alpha-DG glycosylation, primary screen, uHTS, Pro5-aDG cells, AlphaScreen; 360,000 tested, 0.22% active; alpha-DG glycosylation AlphaScreen (IIH6); 0% Pro5, 100% B10-LARGE cell signal; AID 624168, 2012; activation, % at 10 µM;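 active = activation of at least 8% versus controls, or a plate z-score of at least 8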;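 also: Pro5 are CHO cells carrying HIG-tagged alpha-DG that lacks glycosylation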
B2AR ag = beta2AR agonists driving receptor internalization, primary screen, cell-based, FAP fluorogen, flow cytometry; Beta-2 adrenergic receptor (Homo sapiens), P07550; Am2.2-beta2AR cells; response, % (test concentration not listed); 340,000 tested, 0.43% active; AID 504454, 2011;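 active = response above a set limit, near 3 SD of response in nonfluorescent compounds, cut at about 42% in these data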
Target sequence (P07550 whole entry, looked up): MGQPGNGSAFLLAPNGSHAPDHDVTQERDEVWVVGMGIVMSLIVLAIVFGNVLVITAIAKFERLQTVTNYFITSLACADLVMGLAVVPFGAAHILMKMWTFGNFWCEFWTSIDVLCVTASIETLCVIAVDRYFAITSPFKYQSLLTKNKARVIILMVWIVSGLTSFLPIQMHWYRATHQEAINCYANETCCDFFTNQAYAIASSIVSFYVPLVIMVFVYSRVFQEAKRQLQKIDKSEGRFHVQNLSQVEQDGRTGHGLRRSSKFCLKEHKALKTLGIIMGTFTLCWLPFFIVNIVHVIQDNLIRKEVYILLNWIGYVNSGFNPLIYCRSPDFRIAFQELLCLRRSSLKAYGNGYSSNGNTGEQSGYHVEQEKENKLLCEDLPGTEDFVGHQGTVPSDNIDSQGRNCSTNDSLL
H9c2 protect = cardioprotection against H2O2-induced cell death, primary screen, uHTS, H9c2 cells, ATPLite luminescence | H9c2 cardiomyocytes, H2O2 injury protection, 2 h | protection from H2O2 cell death, % at 20 µM | 360,000 tested, 0.63% active;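 active = compounds giving at least 50% protection of heart cells from peroxide-induced death in the single-dose screen, raw or plate-pattern-corrected value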
UCH37 inh = inhibitors of human UCH37 deubiquitinase, primary screen, biochemical, Ub-AMC cleavage, fluorescence; Ubiquitin carboxyl-terminal hydrolase isozyme L5 (Homo sapiens), Q9Y5K5; purified proteasome/UCH37; inhibition, % (test concentration not listed); 330,000 tested, 0.33% active; AID 588478, 2011;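 active = mean inhibition over replicate wells above about 20%, limit read from the data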
Target sequence (Q9Y5K5 whole entry, looked up): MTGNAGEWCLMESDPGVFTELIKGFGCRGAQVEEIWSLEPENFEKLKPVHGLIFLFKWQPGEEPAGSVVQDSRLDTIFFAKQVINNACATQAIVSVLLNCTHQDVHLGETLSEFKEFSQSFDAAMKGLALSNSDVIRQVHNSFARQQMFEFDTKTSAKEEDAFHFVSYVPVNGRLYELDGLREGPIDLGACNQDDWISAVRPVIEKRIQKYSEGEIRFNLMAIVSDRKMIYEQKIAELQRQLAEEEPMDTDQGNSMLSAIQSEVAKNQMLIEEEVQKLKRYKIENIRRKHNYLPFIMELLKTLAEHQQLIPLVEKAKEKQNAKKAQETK
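Reagent: Ub-AMC substrate; assay system: Proteasome-associated human UCH37 deubiquitinase; controls: no-proteasome and no-compound wells; read-out: % inhibition of Ub-AMC cleavage fluorescence; timing: 30 min preincubation with enzyme, 25 min cleavage at room temperature; signal: AMC fluorescence from Ub-AMC cleavage, excitation 355 nm, emission 460 nm; buffer or medium: Tris-HCl pH 7.4 plus ovalbumin, ATP-MgCl2, DTT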
HKDC1 inhibitor = HKDC1 hexokinase inhibitors, primary screen, biochemical, fluorescence, uHTS; inhibition, % at 20 µM; 340,000 tested, 0.16% active; Q2TB90; recombinant HKDC1, G6PDH/diaphorase resazurin coupled fluorescence;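 active = inhibition above about 35% when tested at 20 µM, limit read from the data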
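System: Recombinant HKDC1 hexokinase | Amount: HKDC1 at 5 µg/mL | Reagent: Glucose with 1 mM ATP | Doses: Single 20 µM dose | Incubation: Reaction time 90 min, room temperature, protected from light | Signal: Coupled resazurin fluorescence, excitation 525 nm, emission 613 nm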
PfGluPho conf = PfG6PD inhibitors, hit retest, confirmation, biochemical, fluorescence intensity, single concentration; shares compounds with PfG6PD inh; recombinant PfGluPho, NADPH-diaphorase-resazurin fluorescence; inhibition, % at 20 µM; 2,400 tested, 34% active; AID 504753, 2011;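 active = inhibition of at least 50% at 20 µM in any single replicate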
Diaphorase 10uM = diaphorase inhibitors and chemical oxidizers, confirmation, counter-screen for P. falciparum G6PD inhibitor project, biochemical, fluorescence intensity, 10 µM NADPH | shares compounds with PfG6PD inh | diaphorase-coupled resazurin reduction, NADPH 10 uM | inhibition, % at 20 µM | 820 tested, 39% active | AID 504862, 2011;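 active = average inhibition reaching 50% or more with the compound at 20 µM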;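 also: resorufin red fluorescence formed as diaphorase reduces resazurin using NADPH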
Diaphorase 30uM = diaphorase inhibitors and chemical oxidizers, confirmation, counter-screen for P. falciparum G6PD inhibitor project, biochemical, fluorescence intensity, 30 µM NADPH. AID 504863, 2011. inhibition, % at 20 µM. 820 tested, 29% active. shares compounds with PfG6PD inh. Diaphorase/resazurin coupled assay, resorufin fluorescence;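 active = inhibition averaging 50% or more, tested at 20 µM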
UCH37 confirm = retest of human UCH37 deubiquitinase inhibitors, confirmation, biochemical, Ub-AMC cleavage rate, fluorescence. shares compounds with UCH37 inh. Proteasome-bound UCH37. inhibition, % at 20 µM. 480 tested, 27% active. AID 624100, 2012;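 active = average inhibition over replicates above about 50%, so the earlier screening hit is confirmed, limit read from the data; inactive = the rest, counted as false positives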;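 also: based on cleavage rate fitted by regression over a 30 min kinetic read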
Hits are given with their value; . = inactive; / = not tested or not shown. This is a sample that favours compounds with a hit; in the whole collection about 2.1% have one here.

SMILES	PfG6PD inh	aDG glyco act	B2AR ag	H9c2 protect	UCH37 inh	HKDC1 inhibitor	PfGluPho conf	UCH37 confirm	others
Cc1cccc(N2C(=O)CN(Cc3ccccc3)C2=S)c1	.	.	.	.	.	.	/	/
CC(=O)OC1N=C(c2ccc(Cl)cc2)c2cc(Br)ccc2NC1=O (configuration not stated)	77.8	.	.	.	.	.	.	/
C[C@@H]1C[C@@H]([C@H](O)CC2CC(=O)NC(=O)C2)C(=O)[C@@H](C)C1	.	.	.	.	/	.	/	/
COc1cccc(N2C(=O)NC(=O)/C(=C/c3ccc([N+](=O)[O-])s3)C2=O)c1	82.7	.	.	.	/	.	.	/
COc1cc2c(cc1OC)-c1c(OC)c(OC)cc3c1C(C2)N(C)CC3 (configuration not stated)	68.4	.	.	.	28.1	.	.	.
CCOC(=O)c1cc(C)sc1N=CC1C(=O)NC(=S)NC1=O	/	/	/	/	.	/	/	/
Cn1c(=O)[nH]c2nncnc2c1=O	.	.	.	.	30.1	.	/	.
COc1ccc(N2C(=O)/C(=C/c3ccc(N(C)C)o3)C(=O)NC2=S)cc1	.	.	.	.	25.2	.	/	.
Cc1ccc(/C=C2\C(=O)NC(=S)N(c3ccccc3F)C2=O)s1	66.0	.	70.5	.	.	.	55.9	/	Diaphorase 10uM=.;Diaphorase 30uM=.
C=C1[C@@H](C)[C@H]2[C@H](Cc3ccccc3)NC(=O)[C@]23OC(=O)C=C[C@H](O)CCC[C@@H](C)CC=C[C@H]3[C@@H]1O	/	/	/	/	.	/	/	/
COc1cc2c(c(OC)c1OC)-c1ccc(OC)c(=O)cc1C(N)CC2 (configuration not stated)	.	.	.	.	/	.	/	/
O=C(Cc1ccccc1)OCC(=O)c1ccccc1	.	.	.	.	.	.	/	/
COc1ccc(N2C(=O)/C(=C/C=C/c3ccccc3[N+](=O)[O-])C(=O)NC2=S)cc1	60.6	/	/	/	.	.	.	/
Cc1c(C=NO)c2ccccc2n1C	/	/	/	/	.	/	/	/
COC(=O)C1C2c3ccccc3OC1(C)N=c1sc(=Cc3cnn(C)c3)c(=O)n12 (configuration not stated)	/	/	/	/	.	/	/	/
CCOP(=S)(OCC)Oc1cc(C)oc(=O)c1Cl	62.6	.	.	.	.	.	.	/
CCn1nc(/C=C/c2ccccc2)nc2c(=O)n(C)c(=O)nc1-2	101.5	.	68.5	.	95.7	.	76.1	99.9	Diaphorase 10uM=92.8;Diaphorase 30uM=98.5
CCN(CC)c1ccc(/C=C2\C(=O)NC(=S)N(C)C2=O)o1	.	.	.	.	26.1	.	/	.
O=c1ccc2ccc(OCc3ccccc3)cc2o1	.	.	.	.	.	.	/	/
CC(=O)OC1N=C(c2ccccc2)c2cc(Br)ccc2NC1=O (configuration not stated)	.	.	.	.	.	.	/	/
COc1cc(C(c2c(C)[nH]n(-c3ccccc3)c2=O)c2c(C)[nH]n(-c3ccccc3)c2=O)cc(OC)c1OC	.	.	.	.	52.8	.	/	94.2
O=C(CSC1c2ccccc2-c2ccccc21)NN=Cc1ccc(C(=O)O)cc1	/	/	/	/	.	/	/	/
CCN(CC)c1ccc(/C=C2\C(=O)NC(=S)N(c3ccc(OC)cc3OC)C2=O)o1	.	.	.	.	26.8	.	/	.
Cn1cc([C@@H]2C[C@H]3CN(Cc4cccc(Cl)c4)C(=O)[C@]34CCCN24)c2ccccc21	.	.	.	.	.	.	/	/
O=C(OCC(=O)c1ccc([N+](=O)[O-])cc1)/C(=C\c1ccc(Cl)cc1)NC(=O)c1ccccc1	.	.	.	.	.	.	69.0	/	Diaphorase 10uM=.;Diaphorase 30uM=.
SMILES	PfG6PD inh	aDG glyco act	B2AR ag	H9c2 protect	UCH37 inh	HKDC1 inhibitor	PfGluPho conf	UCH37 confirm	others
COc1cc2[nH]c(=O)n(-c3ccccc3)c(=O)c2cc1OC	.	.	.	.	.	.	/	/
C#CCCC[C@@H]1OC(=O)CNC(=O)C([C@@H](C)CC)NC(=O)[C@@H]2CCCN2C(=O)C([C@@H](C)CC)OC(=O)[C@H](Cc2ccccc2)N(C)C(=O)[C@H](C(C)C)NC(=O)C1(C)C (some centres not stated)	/	.	/	.	/	/	/	/
COC(=O)c1nc(-c2ccc3c(n2)C(=O)C(N)=C(OC)C3=O)c(N)c(-c2ccc(OC)c(OC)c2O)c1C	.	.	.	.	69.0	.	/	.
Cc1ccc(-c2nc(N3CCOCC3)s[n+]2-c2ccccc2)cc1	59.8	.	.	.	.	.	77.3	/	Diaphorase 10uM=.;Diaphorase 30uM=.
COC(=O)C(O)(c1c(C)[nH]n(-c2ccccc2)c1=O)C(F)(F)F (configuration not stated)	.	.	.	.	84.9	.	/	60.1
Cc1cc(C)cc(N2C(=O)NC(=O)/C(=C\c3cccn3-c3ccc(Cl)cc3)C2=O)c1	.	.	.	.	.	.	/	/
CC(=O)O[C@@H]1C=C[C@](C)(O)C[C@@H](C)CC=C[C@H]2[C@H](O)[C@@](C)(O)[C@@H](C)[C@H]3[C@H](Cc4ccccc4)NC(=O)[C@@]312	/	/	/	/	.	/	/	/
CC(=NOC(=O)N(C)C)c1ncc(C(F)(F)F)cc1N1CCOCC1	/	/	/	/	.	/	/	/
O=C1NC(=O)C(=Cc2ccc(N3CCOCC3)o2)C(=O)N1	.	.	.	.	27.0	.	/	.
COc1ccc(-n2c(/C=C/c3ccc4c(c3)OCO4)nc3ccccc3c2=O)cc1	.	.	.	.	.	.	/	/
O=c1[nH]c(=O)n(CCC2=CCCCC2)c(O)c1C=NCc1cccnc1	.	.	.	.	43.8	.	/	.
CC1=C[C@@H]2c3cccc4[nH]cc(c34)C[C@H]2N(C)C1	59.5	.	.	.	/	.	.	/
CC(C)N1CCN(c2ccc(O)cc2)CC1	72.5	.	.	.	.	.	.	/
NC(N)=NN=Cc1cn(-c2ccccc2)nc1-c1cccs1	/	/	/	/	.	/	/	/
COc1cccc(-n2c(/C=C/c3ccc(O)c(O)c3)nc3ccccc3c2=O)c1	63.7	.	.	71.8	.	.	.	/

Screens: PubChem BioAssay, several laboratories
